Results published in ChEMBL document CHEMBL2429732, “Aminopyrazole-Phenylalanine Based GPR142 Agonists: Discovery of Tool Compound and in Vivo Efficacy Studies” (ACS Med Chem Lett, 2013).
Calls of active or inactive are those of the source. The calls are words filed in the database; no cut-off is given here.

How the values were obtained:
[1] = Fraction unbound in human plasma; type: ADME, cell-free
[2] = Tmax in rat at 2 mg/kg, po; type: ADME, organism-based; design: dose 2 mg/kg, route oral; settings: in vivo
Procedure, shortened: (§1)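 Oral dosing used the ethyl ester prodrug. All pharmacokinetic calculations were based on the parent free acid in plasma.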

[3] = Half life in cynomolgus monkey at 0.5 mg/kg, iv; type: ADME, organism-based, Macaca fascicularis; design: dose 0.5 mg/kg, route intravenous; settings: in vivo
[4] = Clearance in rat at 0.5 mg/kg, iv; type: ADME, organism-based; design: dose 0.5 mg/kg, route intravenous; settings: in vivo
[5] = Tmax in cynomolgus monkey at 2 mg/kg, sc; type: ADME, organism-based, Macaca fascicularis; design: dose 2 mg/kg, route subcutaneous; settings: in vivo
[6] = Oral bioavailability in cynomolgus monkey at 10 mg/kg; type: ADME, organism-based, Macaca fascicularis; settings: in vivo; procedure, shortened: as §1
[7] = molecular target: T1, Probable G-protein coupled receptor 142 (Mus musculus) (UniProt Q7TQN9); assay: Agonist activity at mouse GPR142 relative to tryptophan
T1 sequence (whole entry): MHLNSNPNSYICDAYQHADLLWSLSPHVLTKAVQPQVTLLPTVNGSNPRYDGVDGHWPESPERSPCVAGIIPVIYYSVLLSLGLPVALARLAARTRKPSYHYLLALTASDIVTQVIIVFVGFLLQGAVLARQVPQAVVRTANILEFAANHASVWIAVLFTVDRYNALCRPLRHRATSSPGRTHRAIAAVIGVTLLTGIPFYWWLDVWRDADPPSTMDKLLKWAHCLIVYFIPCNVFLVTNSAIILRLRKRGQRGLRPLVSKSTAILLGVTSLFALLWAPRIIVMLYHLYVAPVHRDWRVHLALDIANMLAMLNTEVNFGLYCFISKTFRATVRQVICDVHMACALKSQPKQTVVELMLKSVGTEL
Procedure, shortened: (§2)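 Inositol phosphate accumulation in HEK293 cells transfected with mouse or cynomolgus monkey receptor plasmid, tritiated inositol labelling, compounds in HBSS/0.01% BSA plus 10 mM LiCl, 37 °C for 1 h, SPA scintillation read-out; maximal efficacy expressed relative to tryptophan response.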

[8] = Tmax in cynomolgus monkey at 10 mg/kg, po; type: ADME, organism-based, Macaca fascicularis; design: dose 10 mg/kg, route oral; settings: in vivo; procedure, shortened: as §1
Cytochrome P450 3A4 = Cytochrome P450 3A4 (Homo sapiens, UniProt P08684); assay: Inhibition of CYP3A4 (unknown origin); type: ADME
[9] = Fraction unbound in rat plasma; type: ADME, cell-free
Mus musculus [10] = assay: Antidiabetic activity in wild type mouse assessed as reduction of plasma glucose AUC at 10 mg/kg, sc administered 15 mins before glucose challenge measured up to 90 mins; design: scale not given: the % may be the effect or the level left; settings: route subcutaneous
[11] = Metabolic stability in human liver microsomes assessed as compound remaining at 1 uM after 30 mins; type: ADME, Microsome; settings: read-out: Stability
Procedure, shortened: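 Compound at 1.0 μM was incubated for 30 min in human liver microsomes; percentage of intact compound remaining was determined.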

[12] = Bioavailability in rat at 2 mg/kg, sc; type: ADME, organism-based; settings: in vivo
[13] = Cmax in cynomolgus monkey at 2 mg/kg, sc; type: ADME, organism-based, Macaca fascicularis; design: dose 2 mg/kg, route subcutaneous; settings: in vivo
[14] = Volume of distribution at steady state in cynomolgus monkey at 0.5 mg/kg, iv; type: ADME, organism-based, Macaca fascicularis; design: dose 0.5 mg/kg, route intravenous; settings: in vivo, read-out: Vdss
[15] = molecular target: T2, Nuclear receptor subfamily 1 group I member 2 (Homo sapiens, UniProt O75469); assay: Induction of human PXR activity
T2 sequence (O75469 whole entry): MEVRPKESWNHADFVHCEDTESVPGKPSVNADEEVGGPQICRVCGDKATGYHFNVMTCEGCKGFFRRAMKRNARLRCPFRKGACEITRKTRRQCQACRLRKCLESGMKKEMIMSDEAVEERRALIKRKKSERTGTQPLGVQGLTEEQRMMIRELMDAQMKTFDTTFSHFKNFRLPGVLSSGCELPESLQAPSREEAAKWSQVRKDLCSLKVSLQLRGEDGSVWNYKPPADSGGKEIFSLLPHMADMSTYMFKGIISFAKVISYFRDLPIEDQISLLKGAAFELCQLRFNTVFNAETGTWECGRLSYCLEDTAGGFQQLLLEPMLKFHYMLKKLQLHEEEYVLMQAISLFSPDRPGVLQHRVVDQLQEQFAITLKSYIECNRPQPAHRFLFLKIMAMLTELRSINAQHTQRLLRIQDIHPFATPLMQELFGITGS

[16] = Half life in rat at 0.5 mg/kg, iv; type: ADME, organism-based; design: dose 0.5 mg/kg, route intravenous; settings: in vivo
[17] = molecular target: T3, Probable G-protein coupled receptor 142 (Mus musculus, UniProt Q7TQN9); assay: Agonist activity at mouse GPR142
T3 sequence (Q7TQN9 whole entry): T1 sequence (whole entry)
Procedure, shortened: (§3)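 HEK293 cells, plated at 25 000/well, were transiently transfected with 100 ng receptor plasmid per well. They were labelled overnight with 1.0 μCi/mL tritiated inositol in inositol-free DMEM/10% dialyzed FCS. Cells were then exposed to graded compound levels in HBSS/0.01% BSA with 10 mM LiCl for 1 h at 37 °C. Cells were lysed in cold 20 mM formic acid (5 h, 4 °C), and IP was captured on yttrium silicate SPA beads and read by scintillation counting. EC50 is the mean of three runs.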

[18] = molecular target: Voltage-gated inwardly rectifying potassium channel KCNH2 (Homo sapiens, UniProt Q12809); assay: Inhibition of human ERG by patch clamp assay
[19] = molecular target: T4, Probable G-protein coupled receptor 142 (Homo sapiens, UniProt Q7Z601); assay: Agonist activity at human GPR142 expressed in HEK293 cells assessed as inositol phosphate accumulation using [3H]-inositol after 1 hr by scintillation counting; type: functional, cell-based
T4 sequence (Q7Z601 whole entry): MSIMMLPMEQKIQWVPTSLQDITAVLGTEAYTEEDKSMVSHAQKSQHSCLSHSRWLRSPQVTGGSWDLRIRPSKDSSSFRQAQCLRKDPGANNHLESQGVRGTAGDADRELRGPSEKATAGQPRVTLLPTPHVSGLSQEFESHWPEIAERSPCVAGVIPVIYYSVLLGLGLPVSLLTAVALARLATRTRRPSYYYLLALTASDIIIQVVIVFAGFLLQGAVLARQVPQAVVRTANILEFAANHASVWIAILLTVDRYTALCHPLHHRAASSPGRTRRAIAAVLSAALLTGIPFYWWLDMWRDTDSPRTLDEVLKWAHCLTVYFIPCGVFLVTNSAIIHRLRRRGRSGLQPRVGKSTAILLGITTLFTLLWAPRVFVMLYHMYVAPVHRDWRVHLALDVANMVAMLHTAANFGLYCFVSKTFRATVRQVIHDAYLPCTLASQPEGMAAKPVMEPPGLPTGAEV

[20] = Tmax in rat at 2 mg/kg, sc; type: ADME, organism-based; design: dose 2 mg/kg, route subcutaneous; settings: in vivo
Macaca fascicularis = species on record: Macaca fascicularis; assay: Agonist activity at cynomolgus monkey GPR142 relative to tryptophan; procedure, shortened: as §2
[21] = Agonist activity at cynomolgus monkey GPR142; design: species or system Macaca fascicularis; procedure, shortened: as §3
[22] = molecular target: T1, Probable G-protein coupled receptor 142 (Mus musculus); assay: Ex vivo agonist activity at GPR142 in wild type mouse islets assessed as stimulation of insulin secretion at 3 to 10 uM by ELISA in presence of glucose
Procedure, shortened: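 Islets from wild-type and GPR142 knockout mice incubated with compound at 3.0 and 10.0 μM in presence of 16.7 mM glucose; insulin secretion measured.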

[23] = Oral bioavailability in rat at 2 mg/kg; type: ADME, organism-based; settings: in vivo; procedure, shortened: as §1
[24] = Permeability across human Caco2 cells; type: ADME, cell-based; settings: Caco-2, read-out: permeability
[25] = Cmax in rat at 2 mg/kg, sc; type: ADME, organism-based; design: dose 2 mg/kg, route subcutaneous; settings: in vivo
Mus musculus [26] = assay: Antidiabetic activity in mouse bearing human islets assessed as reduction of plasma glucose AUC at 10 mg/kg, sc administered 15 mins before glucose challenge measured up to 90 mins; design: scale not given: the % may be the effect or the level left; settings: route subcutaneous
[27] = Metabolic stability in rat liver microsomes assessed as compound remaining at 1 uM after 30 mins; type: ADME, Microsome; settings: read-out: Stability
Cytochrome P450 2D6 = Cytochrome P450 2D6 (Homo sapiens, UniProt P10635); assay: Inhibition of CYP2D6 (unknown origin); type: ADME
[28] = Clearance in cynomolgus monkey at 0.5 mg/kg, iv; type: ADME, organism-based, Macaca fascicularis; design: dose 0.5 mg/kg, route intravenous; settings: in vivo
[29] = Fraction unbound in cynomolgus monkey plasma; type: ADME, cell-free, Macaca fascicularis
[30] = Cmax in rat at 2 mg/kg, po; type: ADME, organism-based; design: dose 2 mg/kg, route oral; settings: in vivo; procedure, shortened: as §1
[31] = Volume of distribution at steady state in rat at 0.5 mg/kg, iv; type: ADME, organism-based; design: dose 0.5 mg/kg, route intravenous; settings: in vivo, read-out: Vdss
Mus musculus [32] = species on record: Mus musculus; assay: Induction of insulin secretion in GPR142-deficient mouse islets at 3 to 10 uM by ELISA in presence of glucose; type: functional
Procedure, shortened: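 Islets isolated from wild-type and GPR142 knockout mice were incubated with test agent at 3.0 and 10.0 μM in the presence of 16.7 mM glucose, and insulin secretion was measured.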

[33] = Cmax in cynomolgus monkey at 10 mg/kg, po; type: ADME, organism-based, Macaca fascicularis; design: dose 10 mg/kg, route oral; settings: in vivo; procedure, shortened: as §1
[34] = Bioavailability in cynomolgus monkey at 2 mg/kg, sc; type: ADME, organism-based, Macaca fascicularis; settings: in vivo

Sequence of Cytochrome P450 2D6 (P10635 whole entry): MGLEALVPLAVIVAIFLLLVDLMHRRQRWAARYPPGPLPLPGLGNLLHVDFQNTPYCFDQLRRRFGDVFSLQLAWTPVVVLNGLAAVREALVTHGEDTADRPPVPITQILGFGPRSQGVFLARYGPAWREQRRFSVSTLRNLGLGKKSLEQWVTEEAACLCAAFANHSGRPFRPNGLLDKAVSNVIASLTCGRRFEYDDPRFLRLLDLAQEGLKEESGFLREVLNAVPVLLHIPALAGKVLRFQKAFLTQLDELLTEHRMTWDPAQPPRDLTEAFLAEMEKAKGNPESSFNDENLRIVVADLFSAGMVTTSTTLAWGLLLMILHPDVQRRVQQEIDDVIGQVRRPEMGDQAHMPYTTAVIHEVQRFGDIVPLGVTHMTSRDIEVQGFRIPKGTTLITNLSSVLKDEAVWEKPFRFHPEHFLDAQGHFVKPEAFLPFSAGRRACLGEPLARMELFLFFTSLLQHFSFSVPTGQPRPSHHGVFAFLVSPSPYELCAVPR
Sequence of Voltage-gated inwardly rectifying potassium channel KCNH2 (Q12809 whole entry): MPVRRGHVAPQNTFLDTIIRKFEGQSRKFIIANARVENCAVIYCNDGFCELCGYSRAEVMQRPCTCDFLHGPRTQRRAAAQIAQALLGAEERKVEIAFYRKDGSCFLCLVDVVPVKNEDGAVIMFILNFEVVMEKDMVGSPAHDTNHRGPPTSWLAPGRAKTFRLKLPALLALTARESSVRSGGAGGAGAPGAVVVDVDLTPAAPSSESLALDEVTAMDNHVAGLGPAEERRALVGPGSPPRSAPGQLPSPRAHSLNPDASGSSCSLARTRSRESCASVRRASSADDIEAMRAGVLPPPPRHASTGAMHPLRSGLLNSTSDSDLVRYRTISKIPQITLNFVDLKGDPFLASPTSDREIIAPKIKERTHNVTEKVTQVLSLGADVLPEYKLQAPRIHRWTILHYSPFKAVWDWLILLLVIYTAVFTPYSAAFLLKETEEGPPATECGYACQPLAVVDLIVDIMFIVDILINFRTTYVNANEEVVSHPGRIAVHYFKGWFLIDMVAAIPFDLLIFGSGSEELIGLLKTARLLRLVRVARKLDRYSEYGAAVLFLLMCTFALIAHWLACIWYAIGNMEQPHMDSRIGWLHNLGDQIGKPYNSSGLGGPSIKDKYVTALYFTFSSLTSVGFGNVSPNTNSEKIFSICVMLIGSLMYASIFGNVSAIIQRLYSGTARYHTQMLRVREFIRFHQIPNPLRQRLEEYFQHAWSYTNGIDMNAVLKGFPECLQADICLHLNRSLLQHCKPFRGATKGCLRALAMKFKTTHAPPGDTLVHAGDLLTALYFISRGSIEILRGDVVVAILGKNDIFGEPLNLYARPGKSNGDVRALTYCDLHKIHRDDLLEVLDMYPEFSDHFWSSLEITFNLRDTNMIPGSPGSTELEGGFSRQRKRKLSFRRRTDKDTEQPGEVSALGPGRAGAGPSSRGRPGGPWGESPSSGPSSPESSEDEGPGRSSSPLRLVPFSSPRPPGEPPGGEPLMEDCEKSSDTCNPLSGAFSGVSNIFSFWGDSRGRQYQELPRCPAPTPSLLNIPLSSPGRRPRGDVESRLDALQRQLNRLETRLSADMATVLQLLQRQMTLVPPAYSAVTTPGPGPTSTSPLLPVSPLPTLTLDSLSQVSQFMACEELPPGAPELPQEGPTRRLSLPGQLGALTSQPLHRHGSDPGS
Sequence of Cytochrome P450 3A4 (P08684 whole entry): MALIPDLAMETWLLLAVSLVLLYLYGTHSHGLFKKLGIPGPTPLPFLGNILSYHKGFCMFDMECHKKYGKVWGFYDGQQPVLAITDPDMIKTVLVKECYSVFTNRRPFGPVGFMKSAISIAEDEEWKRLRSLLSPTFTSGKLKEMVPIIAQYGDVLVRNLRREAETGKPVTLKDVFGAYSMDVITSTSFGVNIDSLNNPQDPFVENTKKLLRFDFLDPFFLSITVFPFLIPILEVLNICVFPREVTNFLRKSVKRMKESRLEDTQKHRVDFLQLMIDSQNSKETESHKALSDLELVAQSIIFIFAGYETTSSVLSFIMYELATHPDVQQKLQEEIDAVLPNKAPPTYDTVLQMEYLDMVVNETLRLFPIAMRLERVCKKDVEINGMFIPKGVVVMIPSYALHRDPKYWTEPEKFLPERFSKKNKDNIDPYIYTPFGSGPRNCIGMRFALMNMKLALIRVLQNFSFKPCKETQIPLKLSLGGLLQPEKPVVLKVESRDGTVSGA

Cn1nc(-c2ccncc2)cc1NC(=O)[C@H](Cc1ccccc1)NCC(=O)O
fraction unbound [1]: 0.16 | Tmax [2]: 0.83 h | half-life [3]: 2.3 h | clearance [4]: 2.5 mL/min/kg | Tmax [5]: 0.5 h | bioavailability [6]: 6% | Emax [7]: 73% | Tmax [8]: 4 h | IC50 (Cytochrome P450 3A4): > 30 µM | fraction unbound [9]: 0.01 | Activity (Mus musculus [10]): -25% | remaining at 0.5 h, 1 µM [11]: > 90% | bioavailability [12]: 81% | Cmax [13]: 6.3 µM | Vd [14]: 0.33 L/kg | Activity [15]: Not Active | half-life [16]: 4.1 h | EC50 [17]: 0.031 µM | IC50 [18]: > 30 µM | EC50 [19]: 0.052 µM | Tmax [20]: 0.38 h | Emax (Macaca fascicularis): 79% | EC50 [21]: 0.079 µM | Activity [22]: Active | bioavailability [23]: 3% | Papp [24]: 0.9 ×10⁻⁶ cm/s | Cmax [25]: 7.5 µM | Activity (Mus musculus [26]): -28% | remaining at 0.5 h, 1 µM [27]: > 90% | IC50 (Cytochrome P450 2D6): > 30 µM | clearance [28]: 7.33 mL/min/kg | fraction unbound [29]: 0.1 | Cmax [30]: 0.17 µM | Vd [31]: 0.29 L/kg | Activity (Mus musculus [32]): inactive | Cmax [33]: 0.4 µM | bioavailability [34]: 100%
